Experimental data: publication PMC5624507 (Advanced functional materials, 2017)
Bridge positions count the residues as written; N and C are the ends. Peptide text beside a SMILES is read from it.

Legend:
CD13 (aminopeptidase N) = CD13 (aminopeptidase N) (Homo sapiens, UniProt P15144); test: CD13 enzyme inhibition / steady-state enzyme kinetic analysis; assay type: biochemical; settings: for inhibition model (affected Km, but not Vmax of CD13): steady-state kinetics, double reciprocal plot; for effect of glycine N-methylation of the named peptide on CD13 inhibition: methylated vs non-methylated peptide
Method in brief: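 Enzyme inhibition was run with methylated and non-methylated peptides. IC50 is the peptide concentration inhibiting 50% of activity, from independent experiments each in duplicate. For steady-state kinetics, initial velocity was measured across varied substrate and peptide amounts and plotted as V versus substrate and as double-reciprocal plots. Ki came from two independent experiments (mean ± SE).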

[1] = assay type: physicochemical; settings: 37 °C, 0.1 M ammonium bicarbonate, pH 8.5, 16 or 42 h
αvβ3 integrin = αvβ3 integrin (Homo sapiens, UniProt P05106+P06756); test: Integrin binding assay; settings: after 16 h of incubation in 0.1 M ammonium bicarbonate pH 8.5, 37 °C; competitive ELISA
CD13 = CD13 (Homo sapiens, UniProt P15144); test: MS analysis of peptides after incubation with CD13; assay type: biochemical; settings: 40 min incubation with CD13, peptide 30 µM
Method in brief: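 Peptides were incubated with or without CD13 (the no-enzyme incubation served as control), then analysed by MS.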

[2] = tested on: CD13+ endothelial cells (HUVEC); test: Binding of peptide-Qdot605 nanoparticles to cultured HUVEC; assay type: cell-based, human; settings: peptide coupled to Qdot605 fluorescent nanoparticles, 6 nM, 2 h
Method in brief: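 The control was nanoparticles activated with sulfo-SMCC but lacking peptide. Cell-bound Qdots (red) were imaged by fluorescence microscopy at 400X, with DAPI nuclear counterstain.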

[3] = physiological solutions; cited from earlier work

Molecule | Ki (CD13 (aminopeptidase N)) | inhibition model (affected Km, but not Vmax of CD13) (CD13 (aminopeptidase N)) | asparagine deamidation (change of molecular mass by MS) [1] | binding to αvβ3 integrin after incubation (αvβ3 integrin) | effect of glycine N-methylation of the named peptide on CD13 inhibition (CD13 (aminopeptidase N)) | change in molecular mass upon incubation with CD13 (peptide cleavage) (CD13) | binding to CD13+ endothelial cells (HUVEC) [2] | half-life (deamidation) [3]
N=C(N)NCCC[C@@H]1NC(=O)CNC(=O)[C@H](CC(N)=O)NC(=O)[C@@H](N)CSSC[C@@H](C(=O)O)NC1=O [CNGRC, reference compound] (H-CNGRC-OH; disulfide 1-5; N-terminus and C-terminus assumed) | 134 ± 28 µM | competitive inhibition |  |  |  |  |  | 
N=C(N)NCCC[C@@H]1NC(=O)CNC(=O)[C@H](CC(N)=O)NC(=O)CNC(=O)[C@H](CS)NC(=O)CNC1=O [N1, c[CGNGRG]] (cyclo(CGNGRG)) | 12.4 ± 5.4 µM | competitive inhibition | complete deamidation | could bind | did not impair CD13 binding | No change | could bind | 
CNGRCG |  |  |  |  |  |  |  | 3 to 5 h
cyclo(CNGRGG) [N3] |  |  |  | could bind | reduction of inhibitory potency |  |  | 
